Activity calls are given as the source filed them. No rule for the calls is given here.
Legend:
[1] = molecular target: T1, L-lactate dehydrogenase A chain (Homo sapiens, UniProt P00338); assay: Inhibition of recombinant human LDHA using sodium pyruvate as substrate preincubated for 5 mins followed by diaphorase/resazurin addition and measured after 20 mins by fluorescence based assay
[2] = molecular target: T1, L-lactate dehydrogenase A chain; assay: Inhibition of LDHA in human A673 cells assessed as decrease in lactate production incubated for 2 hrs by lactate oxidase-coupled fluorescence based assay; format: cell-based
[3] = test system: A673; assay: Cytotoxicity against human A673 cells assessed as reduction in cell viability after 48 hrs by CellTiter-Glo assay; format: functional, cell-based; conditions: A673, 48 h
[4] = molecular target: T1, L-lactate dehydrogenase A chain; assay: Inhibition of LDHA in human MIA PaCa-2 cells assessed as decrease in lactate production incubated for 2 hrs by lactate oxidase-coupled fluorescence based assay; format: cell-based
[5] = test system: MIA PaCa-2; assay: Cytotoxicity against human MIA PaCa-2 cells assessed as reduction in cell viability after 48 hrs by CellTiter-Glo assay; format: functional, cell-based; conditions: MIA PaCa-2, 48 h
[6] = molecular target: T1, L-lactate dehydrogenase A chain; assay: Inhibition of GS[HiBiT]GS-tagged LDHA (unknown origin) expressed in HEK-293T cells measured after 1 hr by […]; format: cell-based
In short: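 HEK293T cells were transiently transfected for 24 h with CMV-driven LDHA carrying a C-terminal GS[HiBiT]GS tag, then reseeded at 2500 cells/well in DPBS with Ca/Mg and 1 g/L glucose. […] Cells were lysed with NP40, and 11S (100 nM final) plus furimazine was added.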

[7] = molecular target: L-lactate dehydrogenase B chain (Homo sapiens) (UniProt P07195); assay: Inhibition of recombinant human LDHB using sodium pyruvate as substrate preincubated for 5 mins followed by diaphorase/resazurin addition and measured after 20 mins by fluorescence based assay
Sequence of L-lactate dehydrogenase B chain (Homo sapiens) (P07195 2-334 limits assumed): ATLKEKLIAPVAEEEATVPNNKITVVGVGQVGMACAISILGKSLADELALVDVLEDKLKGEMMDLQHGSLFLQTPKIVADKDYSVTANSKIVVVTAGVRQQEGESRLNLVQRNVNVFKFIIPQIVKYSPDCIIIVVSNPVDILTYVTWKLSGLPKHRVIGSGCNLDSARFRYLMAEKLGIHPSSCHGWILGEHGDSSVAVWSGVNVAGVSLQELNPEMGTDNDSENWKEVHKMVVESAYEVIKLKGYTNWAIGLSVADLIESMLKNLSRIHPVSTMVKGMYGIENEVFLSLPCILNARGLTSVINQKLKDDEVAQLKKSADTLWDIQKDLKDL

[8] = organism: Sus scrofa; assay: Inhibition of porcine heart MDH using malic acid as substrate preincubated for 10 mins followed by substrate addition and measured after 5 mins by resazurin based fluorescence based assay; conditions: time 15.0 min

Row | Structure (SMILES) | IC50 [1] | IC50 [2] | IC50 [3] | IC50 [4] | IC50 [5] | IC50 [6] | inhibition [7] | inhibition [8]
1 | NS(=O)(=O)c1ccc(Cc2c(-c3ccc(F)c(C#Cc4cccs4)c3)nn(-c3nc(C(=O)O)cs3)c2CC2CC2)cc1F | 0.032 µM | 0.438 µM | 0.265 µM | 0.307 µM | 0.268 µM | 0.089 µM | Active | inactive
2 | CCCCC#Cc1cc(-c2nn(-c3nc(C(=O)O)cs3)c(CC3CC3)c2Cc2ccc(S(N)(=O)=O)c(F)c2)ccc1F | 0.05 µM | 0.405 µM | 0.773 µM | 0.298 µM | 0.845 µM | 0.106 µM | Active | inactive
3 | N#CC#Cc1cc(-c2nn(-c3nc(C(=O)O)cs3)c(CC3CC3)c2Cc2ccc(S(N)(=O)=O)c(F)c2)ccc1F | 0.015 µM | 4.01 µM | > 30 µM | 4.4 µM | > 30 µM | 0.474 µM | Active | inactive
4 | CCC#Cc1cc(-c2nn(-c3nc(C(=O)O)cs3)c(CC3CC3)c2Cc2ccc(S(N)(=O)=O)c(F)c2)ccc1F | 0.014 µM | 0.487 µM | 0.716 µM | 0.47 µM | 0.662 µM | 0.112 µM | Active | inactive
5 | Cc1ncc(C#Cc2cccc(-c3nn(-c4nc(C(=O)O)cs4)c(CCC4CC4)c3Cc3ccc(S(N)(=O)=O)c(F)c3)c2)s1 | 0.024 µM | 0.434 µM | 0.218 µM | 0.334 µM | 0.218 µM | 17.8 µM | Active | inactive
6 | NS(=O)(=O)c1ccc(Cc2c(-c3ccc(F)c(-c4ccccc4)c3)nn(-c3nc(C(=O)O)cs3)c2CC2CC2)cc1F | 0.023 µM | 0.465 µM | 1.34 µM | 0.585 µM | 3.42 µM | 0.141 µM | Active | inactive
7 | Cc1nc(C#Cc2cccc(-c3nn(-c4nc(C(=O)O)cs4)c(CCC4CC4)c3Cc3ccc(S(N)(=O)=O)c(F)c3)c2)cs1 | 0.024 µM | 0.3 µM | 0.219 µM | 0.253 µM | 0.219 µM | 0.09 µM | Active | inactive
8 | CC(C)(C)/C=C/c1cc(-c2nn(-c3nc(C(=O)O)cs3)c(CC3CC3)c2Cc2ccc(S(N)(=O)=O)c(F)c2)ccc1F | 0.059 µM | 0.361 µM | 2.26 µM | 0.255 µM | 1.9 µM | 0.112 µM | Active | inactive
9 | C#Cc1cc(-c2nn(-c3nc(C(=O)O)cs3)c(CC3CC3)c2Cc2ccc(S(N)(=O)=O)c(F)c2)ccc1F | 0.009 µM | 0.902 µM | 4.35 µM | 0.66 µM | 4.03 µM | 0.253 µM | Active | inactive
10 | NS(=O)(=O)c1ccc(Cc2c(-c3ccc(F)c(C#CCC4CC4)c3)nn(-c3nc(C(=O)O)cs3)c2CC2CC2)cc1F | 0.031 µM | 0.234 µM | 1.02 µM | 0.259 µM | 1.03 µM | 0.089 µM | Active | inactive
11 | NS(=O)(=O)c1ccc(Cc2c(-c3ccc(F)c(C#CC(F)F)c3)nn(-c3nc(C(=O)O)cs3)c2CC2CC2)cc1F | 0.015 µM | 0.937 µM | 1.48 µM | 0.741 µM | 1.33 µM | 0.163 µM | Active | inactive
12 | COCC#Cc1cc(-c2nn(-c3nc(C(=O)O)cs3)c(CC3CC3)c2Cc2ccc(S(N)(=O)=O)c(F)c2)ccc1F | 0.008 µM | 0.769 µM | 1.23 µM | 0.525 µM | 1.09 µM | 0.119 µM | Active | inactive
13 | CC(C)(C)C#Cc1cc(-c2nn(-c3nc(C(=O)O)cs3)c(CC3CC3)c2Cc2ccc(S(N)(=O)=O)c(F)c2)ccc1F | 0.016 µM | 0.141 µM | 0.935 µM | 0.137 µM | 0.845 µM | 0.075 µM | Active | inactive
14 | NS(=O)(=O)c1ccc(Cc2c(-c3cccc(-c4ccccc4)c3)nn(-c3nc(C(=O)O)cs3)c2CC2CC2)cc1F | 0.025 µM | 0.613 µM | 1.14 µM | 0.867 µM | 3.38 µM | 0.15 µM | Active | inactive
15 | CC#Cc1cc(-c2nn(-c3nc(C(=O)O)cs3)c(CC3CC3)c2Cc2ccc(S(N)(=O)=O)c(F)c2)ccc1F | 0.011 µM | 0.505 µM | 0.332 µM | 0.45 µM | 0.322 µM | 0.119 µM | Active | inactive
16 | NS(=O)(=O)c1ccc(Cc2c(-c3cccc(C#Cc4ccc(Cl)s4)c3)nn(-c3nc(C(=O)O)cs3)c2CC2CC2)cc1F | 0.167 µM | 0.218 µM | 0.452 µM | 0.408 µM | 0.556 µM | 0.113 µM | Active | inactive
17 | NS(=O)(=O)c1ccc(Cc2c(-c3ccc(F)c(C#CCCO)c3)nn(-c3nc(C(=O)O)cs3)c2CC2CC2)cc1F | 0.003 µM | 2.48 µM | 1.8 µM | 1.66 µM | 1.33 µM | 0.577 µM | Active | inactive
18 | NS(=O)(=O)c1ccc(Cc2c(-c3cccc(-c4ccccc4)c3)nn(-c3nc(C(=O)O)cs3)c2CC2CC2(F)F)cc1 (stereo unspecified) | 0.025 µM | 1.42 µM | 4.64 µM | 1.72 µM | 10.7 µM | 0.501 µM | Active | inactive
19 | NS(=O)(=O)c1ccc(Cc2c(-c3cccc(-c4ccccc4)c3)nn(-c3nc(C(=O)O)cs3)c2CC(F)(F)F)cc1 | 0.274 µM | 9.72 µM | 0.148 µM | 19.4 µM | 3.17 µM | 15.8 µM | Active | inactive
20 | Cc1cnc(C#Cc2cccc(-c3nn(-c4nc(C(=O)O)cs4)c(CC4CC4)c3Cc3ccc(S(N)(=O)=O)c(F)c3)c2)s1 | 0.017 µM | 0.527 µM | 0.309 µM | 0.487 µM | 0.36 µM | 0.09 µM | Active | inactive
21 | NS(=O)(=O)c1ccc(Cc2c(-c3ccc(F)c(/C=C/C4CC4)c3)nn(-c3nc(C(=O)O)cs3)c2CC2CC2)cc1F | 0.015 µM | 0.32 µM | 0.833 µM | 0.231 µM | 0.837 µM | 0.134 µM | Active | inactive
22 | NS(=O)(=O)c1ccc(Cc2c(-c3ccc(F)c(C#CCC4CCCO4)c3)nn(-c3nc(C(=O)O)cs3)c2CC2CC2)cc1F (stereo unspecified) | 0.009 µM | 0.933 µM | 1.38 µM | 0.937 µM | 1.23 µM | 0.178 µM | Active | inactive

Reference: ChEMBL document CHEMBL4665801, “Pyrazole-Based Lactate Dehydrogenase Inhibitors with Optimized Cell Activity and Pharmacokinetic Properties” (J Med Chem, 2020)
